Measurements reported in publication PMC3205922 (Biochemistry, 2011).
Where two headings read alike, the source gives them in different places. Non-standard residues stand in square brackets, D forms with d. No end group written: not given here. pT = C[C@@H](OP(=O)(O)O)[C@H](N)C(=O)O

Columns and labels:
[1] = target: T1, LRRK2 mutant t-G2019S (aa 970–2527) (Homo sapiens, UniProt Q5S007, G2019S); assay: TR-FRET assay of PLK-peptide phosphorylation, initial velocity and inhibition; format: biochemical
T1 sequence (Q5S007 970-2527 G2019S): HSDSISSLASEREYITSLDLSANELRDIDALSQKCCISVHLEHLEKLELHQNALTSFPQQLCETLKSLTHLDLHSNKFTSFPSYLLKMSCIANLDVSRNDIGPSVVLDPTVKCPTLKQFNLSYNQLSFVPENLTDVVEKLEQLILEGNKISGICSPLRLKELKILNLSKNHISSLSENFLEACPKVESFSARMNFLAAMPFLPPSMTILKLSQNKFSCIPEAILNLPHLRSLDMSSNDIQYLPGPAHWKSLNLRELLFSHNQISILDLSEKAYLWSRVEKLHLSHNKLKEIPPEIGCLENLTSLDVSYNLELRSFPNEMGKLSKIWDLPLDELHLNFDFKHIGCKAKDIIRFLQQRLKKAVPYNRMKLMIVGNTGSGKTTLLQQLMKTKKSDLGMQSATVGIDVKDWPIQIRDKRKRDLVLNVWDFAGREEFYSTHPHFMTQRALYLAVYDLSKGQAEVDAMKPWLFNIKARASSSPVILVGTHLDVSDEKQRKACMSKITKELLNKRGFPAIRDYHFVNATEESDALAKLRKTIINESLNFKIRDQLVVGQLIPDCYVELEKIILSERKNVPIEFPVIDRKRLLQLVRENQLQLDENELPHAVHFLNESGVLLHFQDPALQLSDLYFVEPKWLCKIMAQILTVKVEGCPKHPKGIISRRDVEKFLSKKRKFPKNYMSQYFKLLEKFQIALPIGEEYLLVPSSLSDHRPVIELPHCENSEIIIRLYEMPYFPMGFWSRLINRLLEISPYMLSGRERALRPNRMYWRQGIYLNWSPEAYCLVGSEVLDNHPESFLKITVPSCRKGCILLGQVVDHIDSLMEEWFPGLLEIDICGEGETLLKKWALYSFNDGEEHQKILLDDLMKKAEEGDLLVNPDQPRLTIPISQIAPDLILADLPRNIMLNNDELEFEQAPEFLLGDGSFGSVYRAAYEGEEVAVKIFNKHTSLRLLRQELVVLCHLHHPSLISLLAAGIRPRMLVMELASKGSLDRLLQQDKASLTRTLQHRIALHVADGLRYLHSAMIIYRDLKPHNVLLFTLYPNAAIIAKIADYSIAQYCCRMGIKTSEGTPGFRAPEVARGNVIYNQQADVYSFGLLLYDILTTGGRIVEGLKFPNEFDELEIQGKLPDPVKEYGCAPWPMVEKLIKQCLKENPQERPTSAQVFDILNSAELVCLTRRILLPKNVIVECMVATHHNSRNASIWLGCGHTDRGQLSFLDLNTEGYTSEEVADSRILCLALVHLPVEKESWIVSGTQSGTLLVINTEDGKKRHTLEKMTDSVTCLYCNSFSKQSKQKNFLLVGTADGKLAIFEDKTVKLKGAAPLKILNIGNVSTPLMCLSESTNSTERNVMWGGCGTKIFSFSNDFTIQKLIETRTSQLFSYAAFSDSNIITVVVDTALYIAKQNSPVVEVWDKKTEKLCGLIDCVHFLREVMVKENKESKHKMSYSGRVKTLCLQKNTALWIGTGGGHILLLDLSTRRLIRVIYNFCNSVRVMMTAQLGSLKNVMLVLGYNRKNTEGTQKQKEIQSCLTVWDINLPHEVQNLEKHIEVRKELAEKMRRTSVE
Procedure, shortened: (§1)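 Baculovirus-expressed truncated LRRK2 (aa 970–2527). ATP varied at several fixed PLK-peptide levels. Started with 4 nM enzyme; duplicate wells, RT, 4 h. Stopped with 10 mM EDTA; 2 nM Eu-anti-phospho-PLK added for 2 h; TR-FRET read. Initial velocities fitted by nonlinear least squares to two-substrate rate equations.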

[2] = target: T2, truncated wild-type LRRK2 (aa 970–2527) (Homo sapiens, UniProt Q5S007); assay: TR-FRET assay of PLK-peptide phosphorylation; format: biochemical
T2 sequence (Q5S007 970-2527): as the sequence (Q5S007 970-2527 G2019S) above, with S1050G counted along it
Procedure, shortened: as §1

[3] = target: T2, truncated wild-type LRRK2 (aa 970–2527); format: biochemical; conditions: for KA (ATP): t-WT
[4] = target: T1, LRRK2 mutant t-G2019S (aa 970–2527); format: biochemical; conditions: for KA (ATP): t-G2019S
truncated LRRK2 proteins = assay: Effect of GTP or GDP on kinase activity; format: biochemical, human; conditions: in vitro
[5] = system: mutant t-G2019S (GTPase activity); assay: Radiometric TLC assay of LRRK2-catalyzed GTP hydrolysis; format: biochemical, human
Procedure, shortened: (§2)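 Baculovirus-expressed truncated LRRK2 (aa 970–2527), wild-type or G2019S. Run in triplicate, 20 min at room temperature, quenched with 20 mM EDTA. GDP resolved by PEI-cellulose TLC (0.5 M KH2PO4, pH 3.4) and scintillation-counted. Initial velocities versus [GTP] fitted to Michaelis-Menten.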

[6] = system: t-wt LRRK2 (GTPase activity); assay: as above; format: biochemical, human; conditions: pH 7.4, room temperature, Michaelis-Menten fit
Procedure, shortened: as §2

t-wt LRRK2 = t-wt LRRK2 (Homo sapiens, UniProt Q5S007); format: biochemical; conditions: t-wt LRRK2 treated with NEM
Chain of t-wt LRRK2 (Q5S007 970-2527): as the sequence (Q5S007 970-2527 G2019S) above, with S1050G counted along it

[7] = target: Truncated LRRK2 mutant G2019S (aa 970–2527) (human) (UniProt Q5S007); assay: enzyme inhibition kinetics
Chain of Truncated LRRK2 mutant G2019S (aa 970–2527) (human) (Q5S007 970-2527 G2019S): as the sequence (Q5S007 970-2527 G2019S) above

[8] = target: Truncated wild-type LRRK2 (aa 970–2527) (human, UniProt Q5S007 970-2527); assay: enzyme inhibition kinetics
Chain of Truncated wild-type LRRK2 (aa 970–2527) (Q5S007 970-2527): as the sequence (Q5S007 970-2527 G2019S) above, with S1050G counted along it

Q: What does the source list for “RRRSLLE (Only the motif RRRSLLE is printed; The Ser is the phosphoaccept) [PLK-peptide]”?
A: Kb ([1]; read-out: KB (phosphoryl acceptor), TR-FRET, averaged from two independent experiments): 0.5 ± 0.2 µM; Kb ([2]; read-out: KB (phosphoryl acceptor), t-WT, TR-FRET, averaged from two independent experiments): 0.43 ± 0.05 µM

Q: What does the source list for RRRSLLE [PLK-peptide]?
A: α ([1]; TR-FRET, interaction factor (eq 3)): 0.6 ± 0.3; tighter binding relative to LRRKtide ([2]; from differences in Km values): > 200 fold; α ([2]; t-WT, TR-FRET, interaction factor (eq 3)): 0.5 ± 0.1

Q: Which results are given for RLGRDKYKTLRQIRQ [LRRKtide]?
A: Kb [3]: 87 ± 11 µM; Kb [4]: 79 ± 11 µM

Q: For `Nc1nc2c(ncn2[C@@H]2O[C@H](COP(=O)(O)OP(=O)(O)O)[C@@H](O)[C@H]2O)c(=O)[nH]1` [GDP], which “effect on kinase activity” value (truncated LRRK2 proteins) is on record?
A: unable to detect any effect

Q: For `Nc1nc2c(ncn2[C@@H]2O[C@H](COP(=O)(O)OP(=O)(O)OP(=O)(O)O)[C@@H](O)[C@H]2O)c(=O)[nH]1` [GTP], which “decrease of GTPase activity by the mutation” value ([5]; t-G2019S versus t-wt) is on record?
A: 20%

Q: And the KGTP ([5]; t-G2019S, pH 7.4, room temperature, Michaelis-Menten fit)?
A: 0.4 ± 0.1 mM

Q: What about the “kcat (GTP hydrolysis)” value ([5]; t-G2019S, pH 7.4, room temperature, Michaelis-Menten fit, triplicate) of the same molecule?
A: 0.03 ± 0.002 s⁻¹

Q: What about the “effect on kinase activity” value (truncated LRRK2 proteins) of the same molecule?
A: unable to detect any effect

Q: And the KGTP [6]?
A: 0.7 ± 0.1 mM

Q: And the “kcat (GTP hydrolysis)” value ([6]; triplicate)?
A: 0.04 ± 0.004 s⁻¹

Q: How did the inhibition mechanism ([4]; LRRKtide phosphorylation, variable substrate LRRKtide) turn out when `Nc1ncnc2c1ncn2[C@@H]1O[C@H](COP(=O)(O)OP(=O)(O)O)[C@@H](O)[C@H]1O` [ADP] was run?
A: noncompetitive

Q: What does the source list for `Nc1ncnc2c1ncn2[C@@H]1O[C@H](COP(=O)(O)OP(=O)(O)OP(=O)(O)O)[C@@H](O)[C@H]1O` [ATP]?
A: KA (ATP) ([1]; phosphoryl acceptor PLK-peptide): 10 ± 3.9 µM; KA (ATP) ([2]; t-WT, phosphoryl acceptor PLK-peptide): 7.1 ± 0.7 µM; KA (ATP) ([3]; phosphoryl acceptor LRRKtide): 69 ± 6.6 µM; KA (ATP) ([3]; phosphoryl acceptor LRRKtide^S): 77 ± 19 µM; KA (ATP) ([4]; phosphoryl acceptor LRRKtide): 101 ± 16 µM; KA (ATP) ([4]; phosphoryl acceptor LRRKtide^S): 161 ± 38 µM

Q: `CCN1C(=O)C=CC1=O` [NEM, N-ethylmaleimide] was tested. Which “inhibition of LRRK2, dose-response” value (t-wt LRRK2) did it give?
A: complete inhibition at high NEM concentration

Q: Which Ki,e (variable substrate ATP, noncompetitive; LRRKtide^S phosphorylation) [7] does the source give for LRRKtide^A (peptide) here?
A: 800 µM

Q: And the Ki,e (variable substrate ATP, noncompetitive; PLK-peptide phosphorylation) [7]?
A: 800 µM

Q: And the Ki,ea (variable substrate ATP, noncompetitive; LRRKtide^S phosphorylation) [7]?
A: 500 µM

Q: And the Ki,ea (variable substrate ATP, noncompetitive; PLK-peptide phosphorylation) [7]?
A: 500 µM

Q: And the Ki,ea (variable substrate LRRKtide^S, competitive) [7]?
A: 500 µM

Q: And the Ki,ea (variable substrate PLK-peptide, competitive) [7]?
A: 500 µM

Q: Does RLGRDKYK[pT]LRQIRQ (not fully specified; printed as RLGRDKYK(PO4)TLRQIRQ) [PO4-LRRKtide] bind [8]?
A: binds
